Results: ChEMBL document CHEMBL1145888, “Prazosin-related compounds. Effect of transforming the piperazinylquinazoline moiety into an aminomethyltetrahydroacridine system on the affinity for alpha1-adrenoreceptors” (J Med Chem, 2003)

Columns and labels:
[1] = target: T1, Alpha-1D adrenergic receptor (Rattus norvegicus) (UniProt P23944); experiment: Affinity was evaluated against Alpha-1D adrenergic receptor in isolated rat aorta expressed as pKB; format: tissue-based
T1 sequence (whole entry): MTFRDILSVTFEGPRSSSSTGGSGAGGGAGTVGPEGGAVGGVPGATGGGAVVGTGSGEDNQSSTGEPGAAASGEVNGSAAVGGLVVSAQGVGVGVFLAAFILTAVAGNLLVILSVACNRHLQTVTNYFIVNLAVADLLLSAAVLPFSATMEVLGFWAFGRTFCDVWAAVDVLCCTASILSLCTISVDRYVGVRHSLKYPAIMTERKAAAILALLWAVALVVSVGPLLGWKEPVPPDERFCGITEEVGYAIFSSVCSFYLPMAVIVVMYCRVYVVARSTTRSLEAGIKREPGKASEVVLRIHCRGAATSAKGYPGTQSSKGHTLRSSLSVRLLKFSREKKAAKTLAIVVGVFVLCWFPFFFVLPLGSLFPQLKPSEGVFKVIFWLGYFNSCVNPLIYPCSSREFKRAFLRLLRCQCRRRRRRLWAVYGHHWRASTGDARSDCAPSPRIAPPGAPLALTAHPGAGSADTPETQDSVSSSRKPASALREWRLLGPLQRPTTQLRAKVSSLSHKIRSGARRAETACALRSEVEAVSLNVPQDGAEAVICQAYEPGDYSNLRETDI
In short: (§1)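 Isolated rat tissue; isometric contractions recorded via force transducer, with parallel tissues receiving no antagonist to check for sensitivity drift. A control agonist cumulative concentration-response curve was run, then antagonist equilibrated 30 min before a repeat curve. Responses were taken as % of the control maximum. pKB (±SE) was calculated by van Rossum at one concentration (0.1-10 µM range), each tested 4-5 times.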

[2] = target: T2, Alpha-1B adrenergic receptor (Rattus norvegicus) (UniProt P15823); experiment: Affinity was evaluated against Alpha-1B adrenoceptor in isolated rat spleen expressed as pKB; format: tissue-based; in short: as §1
T2 sequence (whole entry): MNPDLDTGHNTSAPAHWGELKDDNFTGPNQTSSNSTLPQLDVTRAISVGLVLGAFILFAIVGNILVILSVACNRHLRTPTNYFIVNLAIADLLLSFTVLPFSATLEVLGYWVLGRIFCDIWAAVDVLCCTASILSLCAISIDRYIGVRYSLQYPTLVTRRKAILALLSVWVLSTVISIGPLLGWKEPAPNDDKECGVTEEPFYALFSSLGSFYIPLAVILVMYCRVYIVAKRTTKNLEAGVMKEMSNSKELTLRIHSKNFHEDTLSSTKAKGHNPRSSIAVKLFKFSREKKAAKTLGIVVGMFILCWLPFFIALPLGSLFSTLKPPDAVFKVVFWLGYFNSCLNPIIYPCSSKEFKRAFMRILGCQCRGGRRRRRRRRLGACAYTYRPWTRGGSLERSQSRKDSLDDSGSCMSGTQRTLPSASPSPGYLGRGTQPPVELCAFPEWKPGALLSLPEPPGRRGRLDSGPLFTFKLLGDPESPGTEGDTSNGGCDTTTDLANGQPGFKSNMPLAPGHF

[3] = target: T3, Alpha-1A adrenergic receptor (Homo sapiens, UniProt P35348); experiment: Binding affinity measured in CHO cells expressing human cloned Alpha-1A adrenergic receptor expressed as pKi; format: cell-based
T3 sequence (P35348 whole entry): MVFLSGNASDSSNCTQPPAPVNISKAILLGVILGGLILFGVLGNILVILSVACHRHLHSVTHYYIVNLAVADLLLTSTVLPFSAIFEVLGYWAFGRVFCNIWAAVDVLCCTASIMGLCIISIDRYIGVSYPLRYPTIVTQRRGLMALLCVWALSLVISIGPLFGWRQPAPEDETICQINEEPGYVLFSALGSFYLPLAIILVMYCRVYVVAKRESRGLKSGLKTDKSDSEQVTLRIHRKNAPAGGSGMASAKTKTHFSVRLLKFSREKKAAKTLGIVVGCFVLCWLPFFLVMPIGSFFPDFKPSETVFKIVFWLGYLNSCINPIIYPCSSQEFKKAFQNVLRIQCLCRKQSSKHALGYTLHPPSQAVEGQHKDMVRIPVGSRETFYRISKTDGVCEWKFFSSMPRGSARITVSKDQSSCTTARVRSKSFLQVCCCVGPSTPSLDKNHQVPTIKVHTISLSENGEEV

[4] = target: T4, Alpha-1D adrenergic receptor (Homo sapiens, UniProt P25100); experiment: Binding affinity measured in CHO cells expressing human cloned Alpha-1D adrenergic receptor expressed as pKi; format: cell-based
T4 sequence (P25100 whole entry): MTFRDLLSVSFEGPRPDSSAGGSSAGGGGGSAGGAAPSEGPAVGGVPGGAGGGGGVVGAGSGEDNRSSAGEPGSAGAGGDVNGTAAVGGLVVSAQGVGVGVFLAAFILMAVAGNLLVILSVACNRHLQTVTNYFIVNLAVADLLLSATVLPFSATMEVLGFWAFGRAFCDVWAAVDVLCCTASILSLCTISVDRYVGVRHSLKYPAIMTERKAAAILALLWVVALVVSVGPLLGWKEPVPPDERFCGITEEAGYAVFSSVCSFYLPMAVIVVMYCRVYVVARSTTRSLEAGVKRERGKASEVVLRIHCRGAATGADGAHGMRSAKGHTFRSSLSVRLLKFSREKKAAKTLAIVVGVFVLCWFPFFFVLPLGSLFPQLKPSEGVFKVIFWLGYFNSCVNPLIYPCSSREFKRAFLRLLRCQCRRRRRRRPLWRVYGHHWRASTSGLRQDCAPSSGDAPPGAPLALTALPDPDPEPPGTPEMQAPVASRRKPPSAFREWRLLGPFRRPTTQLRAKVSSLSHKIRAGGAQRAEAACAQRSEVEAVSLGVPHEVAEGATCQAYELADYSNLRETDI

[5] = target: T5, Alpha-1A adrenergic receptor (Rattus norvegicus) (UniProt P43140); details: Vas deferens
T5 sequence (whole entry): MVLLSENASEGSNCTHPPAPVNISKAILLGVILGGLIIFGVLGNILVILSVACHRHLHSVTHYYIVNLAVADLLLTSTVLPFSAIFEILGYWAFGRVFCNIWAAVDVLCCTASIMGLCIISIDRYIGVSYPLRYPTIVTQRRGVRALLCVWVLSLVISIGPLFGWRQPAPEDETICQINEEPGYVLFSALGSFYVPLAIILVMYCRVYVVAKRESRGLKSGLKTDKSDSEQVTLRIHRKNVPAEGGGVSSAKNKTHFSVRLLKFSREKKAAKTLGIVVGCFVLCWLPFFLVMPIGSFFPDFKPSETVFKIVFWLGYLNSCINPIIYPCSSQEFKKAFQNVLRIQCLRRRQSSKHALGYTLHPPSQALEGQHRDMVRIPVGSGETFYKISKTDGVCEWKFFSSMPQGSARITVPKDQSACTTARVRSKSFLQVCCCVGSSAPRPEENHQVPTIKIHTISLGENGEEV

[6] = target: T6, Alpha-1B adrenergic receptor (Homo sapiens, UniProt P35368); experiment: Binding affinity measured in CHO cells expressing human cloned Alpha-1B adrenergic receptor expressed as pKi; format: cell-based
T6 sequence (P35368 whole entry): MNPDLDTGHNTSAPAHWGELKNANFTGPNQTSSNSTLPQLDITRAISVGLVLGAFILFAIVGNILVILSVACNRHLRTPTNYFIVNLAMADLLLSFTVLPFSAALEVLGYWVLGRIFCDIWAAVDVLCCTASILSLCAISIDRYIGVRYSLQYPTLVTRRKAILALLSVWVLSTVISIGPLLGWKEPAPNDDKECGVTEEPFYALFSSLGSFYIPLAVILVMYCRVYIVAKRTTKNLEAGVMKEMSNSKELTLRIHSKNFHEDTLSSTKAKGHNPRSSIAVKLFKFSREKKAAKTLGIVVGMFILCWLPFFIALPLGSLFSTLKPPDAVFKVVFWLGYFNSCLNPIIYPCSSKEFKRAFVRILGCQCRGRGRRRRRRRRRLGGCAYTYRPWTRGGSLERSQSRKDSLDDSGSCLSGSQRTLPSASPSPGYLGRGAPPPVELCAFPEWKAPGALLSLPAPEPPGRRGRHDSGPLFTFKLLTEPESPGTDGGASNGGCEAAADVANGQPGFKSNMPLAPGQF

[7] = target: T1, Alpha-1D adrenergic receptor (Rattus norvegicus); details: Aorta
[8] = target: T2, Alpha-1B adrenergic receptor (Rattus norvegicus); experiment: Affinity was evaluated against Alpha-1B adrenergic receptor in isolated rat spleen expressed as pKB; format: tissue-based; in short: as §1

| Structure (SMILES) | pKB [1] | pKB [2] | Ki [3] [µM] | Ki [4] [µM] | pKB [5] | Ki [6] [µM] | pKB [7] | pKB [8] |
| --- | --- | --- | --- | --- | --- | --- | --- | --- |
| COc1cc2nc3c(c(N)c2cc1OC)CCC(CNC(=O)c1cccc(C(F)(F)F)c1)C3 (configuration not stated) | 7.58 | 7.36 | 0.0316 | 0.0251 | 7.16 | 0.0126 |  |  |
| COc1cccc(OC)c1OCCNCC1COc2ccccc2O1 (configuration not stated) |  | 8.2 |  |  | 9.48 |  | 8.85 |  |
| COc1cc2nc3c(c(O)c2cc1OC)CCC(CNCCOc1c(OC)cccc1OC)C3 (configuration not stated) | 5.92 | 7.05 | 1.7 | 0.389 | 6.24 | 0.219 |  |  |
| COc1cc2nc3c(c(N)c2cc1OC)CCC(CNC(=O)c1ccco1)C3 (configuration not stated) |  |  | 0.0955 | 0.0158 | 6.52 | 0.0123 | 7.47 | 7.3 |
| COc1cc2nc3c(c(N)c2cc1OC)CCC(CNC(=O)c1ccccc1C(F)(F)F)C3 (configuration not stated) | 6.85 | 7.33 | 0.288 | 0.0245 | 6.47 | 0.00741 |  |  |

Continued, values first:

| pKB [1] | pKB [2] | Ki [3] [µM] | Ki [4] [µM] | pKB [5] | Ki [6] [µM] | pKB [7] | pKB [8] | Structure (SMILES) |
| --- | --- | --- | --- | --- | --- | --- | --- | --- |
|  | 6.95 | 2.57 | 1.15 | 5.76 | 0.295 | 6.41 |  | COc1cc2nc3c(c(O)c2cc1OC)CCC(CNC(=O)c1ccco1)C3 (configuration not stated) |
|  | 6.92 |  |  | 6.34 |  | 6.94 |  | COc1cc2nc3c(c(N)c2cc1OC)CCCC(CNC(=O)c1ccco1)C3 (configuration not stated) |
| 6.11 | 6.82 | 0.158 | 0.2 | 6.26 | 0.0794 |  |  | COc1cc2nc3c(c(N)c2cc1OC)CC(CNC(=O)c1ccco1)C3 (configuration not stated) |
|  | 7.2 | 0.977 | 0.2 | 5.7 | 0.0398 | 6.39 |  | COc1cc2nc3c(c(N)c2cc1OC)CCC(CNCCOc1c(OC)cccc1OC)C3 (configuration not stated) |
| 6.67 | 7.2 | 0.0851 | 0.0191 | 6.08 | 0.00891 |  |  | COc1cc2nc3c(c(N)c2cc1OC)CCC(CNC(=O)c1ccc(C(F)(F)F)cc1)C3 (configuration not stated) |
| 6.63 | 7.19 |  |  | 6.67 |  |  |  | COc1cc2nc3c(c(N)c2cc1OC)CCC(CNC(=O)c1ccccc1)C3 (configuration not stated) |
